Laboratory results from ChEMBL document CHEMBL2321860, “2-Arylpyrazolo[4,3-d]pyrimidin-7-amino derivatives as new potent and selective human A3 adenosine receptor antagonists. Molecular modeling studies and pharmacological evaluation” (J Med Chem, 2013).
Active and inactive are the calls of the source. The rule behind the calls is not given here.

Assays:
[1] = target: T1, Adenosine receptor A1 (Homo sapiens) (UniProt P30542); experiment: Displacement of [3H]DPCPX from human A1 adenosine receptor expressed in CHO cells at 1 uM after 120 mins by scintillation counting analysis; assay type: cell-based
T1 sequence (whole entry): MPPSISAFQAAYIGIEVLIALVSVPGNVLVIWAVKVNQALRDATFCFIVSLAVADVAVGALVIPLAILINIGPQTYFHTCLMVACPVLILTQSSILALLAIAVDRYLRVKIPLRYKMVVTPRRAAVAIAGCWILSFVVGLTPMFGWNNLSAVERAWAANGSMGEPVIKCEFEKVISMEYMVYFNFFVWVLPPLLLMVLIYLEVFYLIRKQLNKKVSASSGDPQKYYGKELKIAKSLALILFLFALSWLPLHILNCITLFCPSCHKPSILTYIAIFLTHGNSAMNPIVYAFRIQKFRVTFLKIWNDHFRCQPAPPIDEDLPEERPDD

[2] = target: T2, Adenosine receptor A3 (Rattus norvegicus) (UniProt P28647); experiment: Displacement of [125I]AB-MECA from rat A3 adenosine receptor expressed in HEK293 cells at 1 uM after 60 mins by scintillation counting analysis; assay type: cell-based
T2 sequence (whole entry): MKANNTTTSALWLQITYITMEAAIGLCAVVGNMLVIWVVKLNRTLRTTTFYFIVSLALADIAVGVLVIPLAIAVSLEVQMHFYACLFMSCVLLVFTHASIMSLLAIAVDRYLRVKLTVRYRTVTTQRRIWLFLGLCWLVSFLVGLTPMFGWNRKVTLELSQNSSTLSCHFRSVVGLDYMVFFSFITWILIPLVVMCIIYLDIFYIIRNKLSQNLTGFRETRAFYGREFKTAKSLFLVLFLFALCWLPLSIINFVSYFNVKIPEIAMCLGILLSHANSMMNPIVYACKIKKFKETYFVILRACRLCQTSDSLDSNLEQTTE
Outline: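 Rat A3 receptor in HEK293 membranes (10 μg protein) incubated with 0.5 nM [125I]AB-MECA in 50 mM Tris-HCl, 10 mM MgCl2, 1 mM EDTA, pH 7.4, for 60 min at 37 °C. Nonspecific binding defined with 1 μM AB-MECA. Filtration then scintillation counting. Output is % inhibition at 1 μM.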

HT-29 [3] = experiment: Antiapoptotic activity against human HT-29 cells assessed as cell viability at 10 uM after 48 hrs by MTT assay in presence of 1 uM oxaliplatin (reference value: 94.9 +/- 1.3%); assay type: functional
Outline: (§1)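 HT-29 cells in DMEM high glucose with 20% FBS, grown to confluence and serum-starved overnight. Cells were treated for 48 h with oxaliplatin (0.3–100 μM) with or without 10 μM test compound. Viability was read as MTT reduction (1 mg/mL, 2 h, 37 °C), formazan in DMSO, absorbance 580 nm. Output is % of control, quadruplicate on at least three cell batches.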

HT-29 [4] = experiment: Antiapoptotic activity against human HT-29 cells assessed as cell viability at 10 uM after 48 hrs by MTT assay in presence of 30 uM oxaliplatin (reference value: 81.9 +/- 0.9%); assay type: functional; outline: as §1
Astrocyte [5] = experiment: Antiapoptotic activity against Sprague-Dawley rat astrocytes assessed as reduction of oxaliplatin-induced caspase-3 activity at 0.1 to 10 uM after 4 hrs by fluorimetric assay; assay type: functional, cell-based
Outline: (§2)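 Primary cortical astrocytes from newborn (P1–P3) rats, GFAP-positive, used 21 days after isolation and serum-starved overnight. Cells were exposed to 100 μM oxaliplatin for 4 h with test compound co-incubated. Lysates were incubated with 0.025 mM Z-DEVD-R110 at 25 °C for 30 min and read by fluorescence (ex 496/em 520 nm). Output is % of untreated control, mean SEM.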

Adenosine receptor A2a [6] = target: T3, Adenosine receptor A2a (Homo sapiens, UniProt P29274); experiment: Displacement of [3H]ZM241385 from human A2A adenosine receptor expressed in CHO cells at 1 uM after 60 mins by scintillation counting analysis; assay type: cell-based
T3 sequence (P29274 whole entry): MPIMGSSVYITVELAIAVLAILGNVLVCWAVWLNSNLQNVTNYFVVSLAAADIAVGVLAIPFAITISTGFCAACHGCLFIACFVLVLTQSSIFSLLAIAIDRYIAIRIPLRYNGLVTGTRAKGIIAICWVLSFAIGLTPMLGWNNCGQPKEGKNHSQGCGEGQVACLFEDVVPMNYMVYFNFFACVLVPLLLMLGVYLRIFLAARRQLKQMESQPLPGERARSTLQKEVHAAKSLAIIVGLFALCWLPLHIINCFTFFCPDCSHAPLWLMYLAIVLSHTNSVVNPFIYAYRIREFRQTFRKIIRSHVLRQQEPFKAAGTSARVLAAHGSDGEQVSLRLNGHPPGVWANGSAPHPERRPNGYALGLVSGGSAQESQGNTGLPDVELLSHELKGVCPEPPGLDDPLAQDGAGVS
Outline: (§3)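 Human A2A CHO membranes (50 μg protein) incubated with 1 nM [3H]ZM-241385 in 50 mM Tris-HCl, 10 mM MgCl2, pH 7.4, for 60 min at 4 °C, using 6–8 concentrations or 1 μM for % inhibition. Nonspecific binding defined with 1 μM ZM-241385. Ki via Cheng–Prusoff, mean SEM of four assays in duplicate.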

Astrocyte [7] = experiment: Antiapoptotic activity against Sprague-Dawley rat astrocytes assessed as reduction of oxaliplatin-induced caspase-3 activity at 1 uM after 4 hrs by fluorimetric assay; assay type: functional, cell-based; outline: as §2
HT-29 [8] = experiment: Antiapoptotic activity against human HT-29 cells assessed as cell viability at 10 uM after 48 hrs by MTT assay in presence of 3 uM oxaliplatin (reference value: 92.3 +/- 1.0%); assay type: functional; outline: as §1
Adenosine receptor A3 [9] = target: T4, Adenosine receptor A3 (Homo sapiens, UniProt P0DMS8); experiment: Displacement of [125I]AB-MECA from human A3 adenosine receptor expressed in CHO cells after 60 mins by scintillation counting analysis; assay type: cell-based
T4 sequence (P0DMS8 whole entry): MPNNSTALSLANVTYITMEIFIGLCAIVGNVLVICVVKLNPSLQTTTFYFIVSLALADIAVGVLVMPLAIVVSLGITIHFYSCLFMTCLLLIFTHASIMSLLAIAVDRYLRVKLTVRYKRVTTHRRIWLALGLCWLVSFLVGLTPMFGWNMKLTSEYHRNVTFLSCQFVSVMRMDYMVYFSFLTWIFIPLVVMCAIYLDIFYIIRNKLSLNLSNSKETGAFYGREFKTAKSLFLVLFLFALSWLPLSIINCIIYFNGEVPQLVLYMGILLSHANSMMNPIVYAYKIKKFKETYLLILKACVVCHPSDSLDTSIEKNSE

HT-29 [10] = experiment: Antiapoptotic activity against human HT-29 cells assessed as cell viability at 10 uM after 48 hrs by MTT assay in presence of 10 uM oxaliplatin (reference value: 87.2 +/- 0.9%); assay type: functional; details: HT-29, 48 h, read-out: Activity; outline: as §1
[11] = target: T5, Adenosine receptor A2b (Homo sapiens) (UniProt P29275); experiment: Inhibition of human A2B adenosine receptor transfected in CHO cells assessed as inhibition of NECA-induced cyclic AMP production at 1 uM after 10 mins by competitive protein binding assay; assay type: cell-based
T5 sequence (whole entry): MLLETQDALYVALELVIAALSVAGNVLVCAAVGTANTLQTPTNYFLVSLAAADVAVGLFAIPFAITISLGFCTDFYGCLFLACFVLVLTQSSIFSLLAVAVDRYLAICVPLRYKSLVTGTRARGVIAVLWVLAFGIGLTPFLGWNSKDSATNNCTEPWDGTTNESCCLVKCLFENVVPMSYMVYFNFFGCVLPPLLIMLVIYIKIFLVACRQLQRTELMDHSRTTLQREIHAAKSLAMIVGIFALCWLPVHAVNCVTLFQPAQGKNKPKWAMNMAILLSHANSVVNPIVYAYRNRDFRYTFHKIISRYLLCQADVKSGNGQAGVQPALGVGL
Outline: (§4)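 Human A2B CHO cells (1 × 10⁶/assay) preincubated 10 min at 37 °C in buffer with adenosine deaminase (2 IU/mL) and Ro 20-1724. Antagonist inhibition of 200 nM NECA-stimulated cAMP measured; reaction stopped with TCA. cAMP quantified by [3H]cAMP competition with adrenal binding protein. IC50 by sigmoid fit, mean SEM of four experiments; % inhibition at 1 μM.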

HT-29 [12] = experiment: Antiapoptotic activity against human HT-29 cells assessed as cell viability at 10 uM after 48 hrs by MTT assay in presence of 0.3 uM oxaliplatin (reference value: 97.6 +/- 0.9%); assay type: functional; outline: as §1
Adenosine receptor A3 [13] = target: T4, Adenosine receptor A3; experiment: Inhibition of human A3 adenosine receptor transfected in CHO cells assessed as inhibition of forskolin-induced cyclic AMP production after 10 mins by competitive protein binding assay in presence of CI-IB-MECA; assay type: functional, cell-based
Outline: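 Human A3 CHO cells (1 × 10⁶/assay) preincubated 10 min at 37 °C with adenosine deaminase and Ro 20-1724. Antagonist potency measured against 100 nM Cl-IB-MECA-mediated inhibition of 1 μM forskolin-stimulated cAMP. cAMP quantified by [3H]cAMP competition binding. IC50 by sigmoid regression, mean SEM of four experiments.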

HT-29 [14] = experiment: Antiapoptotic activity against human HT-29 cells assessed as cell viability at 10 uM after 48 hrs by MTT assay in presence of 100 uM oxaliplatin (reference value: 52.2 +/- 0.5%); assay type: functional; outline: as §1
Adenosine receptor A1 = target: T6, Adenosine receptor A1 (Homo sapiens, UniProt P30542); experiment: Displacement of [3H]DPCPX from human A1 adenosine receptor expressed in CHO cells after 120 mins by scintillation counting analysis; assay type: cell-based
T6 sequence (P30542 whole entry): T1 sequence (whole entry)

[15] = target: T7, Adenosine receptor A3 (Homo sapiens) (UniProt P0DMS8); experiment: Displacement of [125I]AB-MECA from human A3 adenosine receptor expressed in CHO cells at 1 uM after 60 mins by scintillation counting analysis; assay type: cell-based
T7 sequence (whole entry): T4 sequence (P0DMS8 whole entry)
Outline: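 Human A3 CHO membranes (50 μg protein) incubated with 0.5 nM [125I]AB-MECA in 50 mM Tris-HCl, 10 mM MgCl2, 1 mM EDTA, pH 7.4, for 60 min at 37 °C. Nonspecific binding defined with 1 μM AB-MECA. Filtration then counting. Output is % inhibition at 1 μM.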

Adenosine receptor A2a [16] = target: T3, Adenosine receptor A2a; experiment: Displacement of [3H]ZM241385 from human A2A adenosine receptor expressed in CHO cells after 60 mins by scintillation counting analysis; assay type: cell-based; outline: as §3
Adenosine receptor A2b = target: T8, Adenosine receptor A2b (Homo sapiens, UniProt P29275); experiment: Inhibition of human A2B adenosine receptor transfected in CHO cells assessed as inhibition of NECA-induced cyclic AMP production after 10 mins by competitive protein binding assay; assay type: cell-based; outline: as §4
T8 sequence (P29275 whole entry): T5 sequence (whole entry)

Row | Compound | inhibition [1] | inhibition [2] | Activity (HT-29 [3]) | Activity (HT-29 [4]) | Activity (Astrocyte [5]) | inhibition (Adenosine receptor A2a [6]) | Activity (Astrocyte [7]) | Activity (HT-29 [8]) | Ki (Adenosine receptor A3 [9]) | viability at 10 µM (HT-29 [10]) | inhibition [11] | Activity (HT-29 [12]) | IC50 (Adenosine receptor A3 [13]) | Activity (HT-29 [14]) | Ki (Adenosine receptor A1) | inhibition [15] | Ki (Adenosine receptor A2a [16]) | IC50 (Adenosine receptor A2b)
1 | COc1ccc(-n2cc3nc(-c4ccccc4)nc(NC(=O)Cc4ccccc4)c3n2)cc1 | 29% | 3% | 90.2% | 78.8% | Active | 18% | Active | 86.6% | 24 nM | 82.2% | 2% | 95.1% | 80 nM | 54.8% | – | – | – | –
2 | Nc1nc(-c2ccccc2)nc2cn(-c3ccccc3)nc12 | – | – | – | – | – | – | – | – | – | – | – | – | – | – | 75 nM | 48% | 325 nM | 440 nM
3 | Nc1nc(Cc2ccccc2)nc2cn(-c3ccccc3)nc12 | – | – | – | – | – | – | – | – | – | – | – | – | – | – | 150 nM | 39% | 110 nM | 420 nM
4 | Cc1nc(N)c2nn(-c3ccccc3)cc2n1 | – | – | – | – | – | – | – | – | – | – | – | – | – | – | 70 nM | 40% | 246 nM | 320 nM
